Assay results collected from several papers.
Lines come from different studies, so protocols differ.
Target: Phosphatidylinositol 4-phosphate 5-kinase type-1 gamma (PIP5K1C, Homo sapiens, UniProt O60331)

`CN(c1nccc(-c2cnn3ncccc23)n1)C1CC1` gave a remaining binding of 100% (binding; 1 µM).
With `O=C(N[C@H]1CCCCC/C=C\C2C[C@@]2(C(=O)O)NC(=O)[C@@H]2C[C@@H](Oc3ccncc3)CN2C1=O)OC1CCCC1` (stereo partly drawn) the remaining binding was 100% (binding; competition with immobilised ligand; 1 µM).
For `C[C@@H]1CCN(c2nccc(-c3cnn4ncccc34)n2)C1`, the remaining binding was 99% (binding; 1 µM).
`CCOCCn1cc(C(=O)Nc2ccc(-n3nc(-c4cccnc4)cc3C(F)(F)F)cn2)ccc1=O` has a remaining binding of 100% (cell-free assay; competition with immobilised ligand; 1 µM).
With `O=C(NCCCN1CCOCC1)c1ccc(Nc2ncc(Cl)c(-c3ccc(Cl)s3)n2)cc1` the remaining binding was 59% (binding; competition with immobilised ligand; 1 µM).
With `COc1ccc2c(c1)O[C@H](c1ccc(OC)c(OC)c1)C[C@@H]2NC(=O)C1(c2ccc3c(c2)OC(F)(F)O3)CC1` the remaining binding was 100% (cell-free assay; competition with immobilised ligand; 1 µM).
`Nc1ncc2c(n1)-c1c([nH]c3ccc(C#CC4CC4)cc13)CCCC2` gave a remaining binding of 57% (binding; competition with immobilised ligand; 1 µM).
For `COc1cnc(Nc2cccc(S(N)(=O)=O)c2)nc1N1CCN(c2ccccc2)CC1`, the remaining binding was 100% (binding; competition with immobilised ligand; 1 µM).
With `C[C@@H]1CN(c2cc(-c3n[nH]c4ccc(OC5(C)CC5)cc34)ncn2)C[C@H](C)O1` the remaining binding was 92% (cell-free assay; competition with immobilised ligand; 0.1 µM).
`N[C@H]1CCN(c2nccc(-c3cnn4ncccc34)n2)C1` gave a remaining binding of 63% (binding; 1 µM).
`O=C(c1ccc(Nc2ncc(Cl)c(-c3cc4ccccc4s3)n2)cc1)N1CCC(N2CCCC2)CC1` gave a remaining binding of 53% (binding; competition with immobilised ligand; 1 µM).
The remaining binding of `COc1ccnn2ncc(-c3ccnc(N(C)C)n3)c12` is reported as 97% (binding; 1 µM).
`FC(F)(F)Oc1cccc(-c2cnc3ccc(-c4ccncc4)nn23)c1` has a remaining binding of 47% (cell-free assay; competition with immobilised ligand; 5 µM).
With `F[C@@H]1CCN(c2nccc(-c3cnn4ncccc34)n2)C1` the remaining binding was 100% (binding; 1 µM).
`O=C(O)c1cc(-c2ccc(C3CCNCC3)cc2)c2ccc(-c3ccc(C(F)(F)F)cc3)cc2c1` has a remaining binding of 100% (cell-free assay; competition with immobilised ligand; 1 µM).
The remaining binding of `CC1CCCN1c1nccc(-c2cnn3ncccc23)n1` (stereo not drawn) is reported as 74% (binding; 1 µM).
For `O=C(NCC1CCOCC1)c1n[nH]cc1NC(=O)c1c(F)cccc1F`, the remaining binding was 55% (binding; competition with immobilised ligand; 1 µM).
With `CNC(=O)Nc1ccc2c(c1)CC[C@@]21OC(=O)N(CC(=O)N(Cc2ccc(F)cc2)[C@@H](C)C(F)(F)F)C1=O` the remaining binding was 100% (cell-free assay; competition with immobilised ligand; 1 µM).
